From ChEMBL document CHEMBL4765369, “Optimal linker length for small molecule PROTACs that selectively target p38α and p38β for degradation” (Eur J Med Chem, 2020)
Activity calls are given as the source filed them. The rule behind the calls is not given here.

What was measured:
[1] = target: T1, Protein cereblon/Mitogen-activated protein kinase 14 (Homo sapiens, UniProt Q16539+Q96SW2); assay: Protac activity at CRBN/p38alpha in human T47D cells assessed as p38alpha degradation at 10 uM measured after 24 hrs by immunoblotting analysis; assay type: cell-based
In short: (§1)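 BBL358 or T47D cells given compound 10 µM for 24 h. RIPA lysates run on SDS-PAGE and immunoblotted for p38α. Odyssey infrared band intensities give p38α/tubulin ratio, normalised to untreated cells and reported as % degradation. Mean ±SEM with n=2 or more (one set: n=2 BBL358, n=1 T47D).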
Target sequence in this assay (Q16539 2-360 limits assumed): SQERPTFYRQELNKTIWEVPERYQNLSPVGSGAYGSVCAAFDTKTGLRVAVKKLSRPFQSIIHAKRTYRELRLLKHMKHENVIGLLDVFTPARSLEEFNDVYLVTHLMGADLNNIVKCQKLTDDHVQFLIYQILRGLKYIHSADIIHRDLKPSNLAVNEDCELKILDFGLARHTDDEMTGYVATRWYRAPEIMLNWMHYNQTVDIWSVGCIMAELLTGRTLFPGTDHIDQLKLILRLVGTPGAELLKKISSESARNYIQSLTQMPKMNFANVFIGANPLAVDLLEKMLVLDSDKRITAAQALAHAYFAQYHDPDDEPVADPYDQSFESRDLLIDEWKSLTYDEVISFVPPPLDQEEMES
Target sequence in this assay (Q96SW2 whole entry partner): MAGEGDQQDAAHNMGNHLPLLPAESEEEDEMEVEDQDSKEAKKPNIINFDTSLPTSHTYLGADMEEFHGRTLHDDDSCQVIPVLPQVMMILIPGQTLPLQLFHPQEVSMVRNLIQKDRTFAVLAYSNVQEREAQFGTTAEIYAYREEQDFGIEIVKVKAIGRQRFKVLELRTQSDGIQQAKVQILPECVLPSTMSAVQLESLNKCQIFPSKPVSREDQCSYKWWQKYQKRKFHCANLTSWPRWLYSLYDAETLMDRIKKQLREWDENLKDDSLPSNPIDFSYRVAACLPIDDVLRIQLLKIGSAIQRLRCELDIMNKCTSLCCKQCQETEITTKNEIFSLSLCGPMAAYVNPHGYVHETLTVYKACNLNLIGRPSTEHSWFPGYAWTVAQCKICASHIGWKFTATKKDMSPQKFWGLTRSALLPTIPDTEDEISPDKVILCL

[2] = target: T1, Protein cereblon/Mitogen-activated protein kinase 14; assay: Protac activity at CRBN/p38alpha in human BBL358 cells assessed as p38alpha degradation at 10 uM measured after 24 hrs by immunoblotting analysis; assay type: cell-based; in short: as §1
Target sequence in this assay (Q16539 2-360 limits assumed): as the sequence (Q16539 2-360 limits assumed) above
Target sequence in this assay (Q96SW2 whole entry partner): as the sequence (Q96SW2 whole entry partner) above

[3] = target: T1, Protein cereblon/Mitogen-activated protein kinase 14; assay: Protac activity at CRBN/p38alpha in human MDA-MB-231 cells assessed as reduction in UV-induced MK2 phosphorylation at 1 uM after 24 hrs by immunoblotting analysis; assay type: cell-based
In short: (§2)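 MDA-MB-231 cells pre-incubated with compound, then p38α pathway stimulated with UV at 30 J/m2; PH797804 reference at 2 µM. Lysates immunoblotted for phospho-MK2. Cells grown in DMEM with 10% FBS at 37 °C, 5% CO2.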
Target sequence in this assay (Q16539 2-360 limits assumed): as the sequence (Q16539 2-360 limits assumed) above
Target sequence in this assay (Q96SW2 whole entry partner): as the sequence (Q96SW2 whole entry partner) above

[4] = target: T1, Protein cereblon/Mitogen-activated protein kinase 14; assay: Protac activity at CRBN/p38alpha in human MDA-MB-231 cells assessed as p38alpha degradation at 1 uM measured after 24 hrs by immunoblotting analysis; assay type: cell-based
In short: (§3)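 MDA-MB-231 and T47D cells exposed 24 h to 1 µM; N-methylated imide analogues tested alongside. RIPA lysates immunoblotted for p38α, intensities quantified from infrared imaging.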
Target sequence in this assay (Q16539 2-360 limits assumed): as the sequence (Q16539 2-360 limits assumed) above
Target sequence in this assay (Q96SW2 whole entry partner): as the sequence (Q96SW2 whole entry partner) above

[5] = target: T1, Protein cereblon/Mitogen-activated protein kinase 14; assay: Protac activity at CRBN/p38alpha in human T47D cells assessed as p38alpha degradation at 1 uM measured after 24 hrs by immunoblotting analysis; assay type: cell-based; in short: as §3
Target sequence in this assay (Q16539 2-360 limits assumed): as the sequence (Q16539 2-360 limits assumed) above
Target sequence in this assay (Q96SW2 whole entry partner): as the sequence (Q96SW2 whole entry partner) above

[6] = Induction of change in p38alpha protein expression in human MDA-MB-231 cells at 1 uM incubated for 16 hrs by mass spectrometry based proteomic analysis; assay type: cell-based; conditions: mda-mb-231, 16 h
In short: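 MDA-MB-231 cells SILAC-labelled to ≥95% in arginine/lysine-free DMEM-F12 with 2% dialysed FBS; heavy cells got compound, light cells got DMSO, 16 h. Lysis in 4% SDS, 0.1 M DTT, Tris pH 7.6; FASP trypsin digestion overnight at 37 °C; nano-LC C18 MS/MS with 300 min run; protein-level heavy/light change.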

[7] = target: T2, Protein cereblon/Mitogen-activated protein kinase 11 (Homo sapiens, UniProt Q15759+Q96SW2); assay: Protac activity at CRBN/p38beta in human retina epithelial cells assessed as p38beta degradation at 1 uM measured after 24 hrs by immunoblotting analysis; assay type: tissue-based; conditions: Epithelial cell
Target sequence in this assay (Q15759 whole entry, looked up): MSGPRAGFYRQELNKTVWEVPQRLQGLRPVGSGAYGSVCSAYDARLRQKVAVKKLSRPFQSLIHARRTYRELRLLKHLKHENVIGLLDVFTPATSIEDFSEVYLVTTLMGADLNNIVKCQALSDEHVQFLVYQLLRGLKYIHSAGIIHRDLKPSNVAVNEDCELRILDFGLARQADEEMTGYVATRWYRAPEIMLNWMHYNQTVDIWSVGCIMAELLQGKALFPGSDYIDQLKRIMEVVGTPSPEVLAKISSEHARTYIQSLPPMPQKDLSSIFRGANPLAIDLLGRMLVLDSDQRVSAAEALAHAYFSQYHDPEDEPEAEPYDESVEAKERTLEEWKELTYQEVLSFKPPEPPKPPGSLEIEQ
Target sequence in this assay (Q96SW2 whole entry, looked up): as the sequence (Q96SW2 whole entry partner) above

[8] = target: T1, Protein cereblon/Mitogen-activated protein kinase 14; assay: Protac activity at CRBN/p38alpha in human MDA-MB-231 cells assessed as p38alpha degradation measured after 24 hrs by immunoblotting analysis; assay type: cell-based
In short: (§4)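 T47D and MDA-MB-231 cells treated with a concentration series for 24 h; lysates immunoblotted for p38α. p38α/tubulin band ratio normalised to untreated cells; DC50 (conc. giving 50% degradation) fitted from biological duplicates.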
Target sequence in this assay (Q16539 whole entry): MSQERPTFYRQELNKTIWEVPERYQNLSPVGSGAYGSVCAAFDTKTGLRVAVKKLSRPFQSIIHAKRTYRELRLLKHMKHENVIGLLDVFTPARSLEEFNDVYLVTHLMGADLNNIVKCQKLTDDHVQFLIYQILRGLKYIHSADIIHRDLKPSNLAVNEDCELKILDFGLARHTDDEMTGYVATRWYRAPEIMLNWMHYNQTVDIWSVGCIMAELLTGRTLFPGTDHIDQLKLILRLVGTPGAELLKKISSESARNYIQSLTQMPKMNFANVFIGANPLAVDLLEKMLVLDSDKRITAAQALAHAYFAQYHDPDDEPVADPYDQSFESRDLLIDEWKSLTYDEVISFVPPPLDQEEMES
Target sequence in this assay (Q96SW2 whole entry): as the sequence (Q96SW2 whole entry partner) above

[9] = target: T1, Protein cereblon/Mitogen-activated protein kinase 14; assay: Protac activity at CRBN/p38alpha in […] cells assessed as p38alpha degradation at 1 uM measured after 24 hrs by immunoblotting analysis; assay type: cell-based
Target sequence in this assay (Q16539 2-360 limits assumed): as the sequence (Q16539 2-360 limits assumed) above
Target sequence in this assay (Q96SW2 whole entry partner): as the sequence (Q96SW2 whole entry partner) above

[10] = target: T2, Protein cereblon/Mitogen-activated protein kinase 11; assay: Protac activity at CRBN/p38beta in human T47D cells assessed as p38beta degradation at 1 uM measured after 24 hrs by immunoblotting analysis; assay type: cell-based
Target sequence in this assay (Q15759 whole entry): as the sequence (Q15759 whole entry, looked up) above
Target sequence in this assay (Q96SW2 whole entry): as the sequence (Q96SW2 whole entry partner) above

[11] = target: T2, Protein cereblon/Mitogen-activated protein kinase 11; assay: Protac activity at CRBN/p38beta in human MDA-MB-231 cells assessed as p38beta degradation at 1 uM measured after 24 hrs by immunoblotting analysis; assay type: cell-based
Target sequence in this assay (Q15759 whole entry): as the sequence (Q15759 whole entry, looked up) above
Target sequence in this assay (Q96SW2 whole entry): as the sequence (Q96SW2 whole entry partner) above

[12] = target: T1, Protein cereblon/Mitogen-activated protein kinase 14; assay: Protac activity at CRBN/p38alpha in human MDA-MB-231 cells assessed as reduction in UV-induced MK2 phosphorylation at 1 uM after 48 hrs by immunoblotting analysis; assay type: cell-based; in short: as §2
[13] = target: T2, Protein cereblon/Mitogen-activated protein kinase 11; assay: Protac activity at CRBN/p38beta in […] cells assessed as p38beta degradation at 1 uM measured after 24 hrs by immunoblotting analysis; assay type: cell-based
Target sequence in this assay (Q15759 whole entry, looked up): as the sequence (Q15759 whole entry, looked up) above
Target sequence in this assay (Q96SW2 whole entry, looked up): as the sequence (Q96SW2 whole entry partner) above

[14] = target: T1, Protein cereblon/Mitogen-activated protein kinase 14; assay: Protac activity at CRBN/p38alpha in human retina epithelial cells assessed as p38alpha degradation at 1 uM measured after 24 hrs by immunoblotting analysis; assay type: tissue-based; conditions: Epithelial cell
[15] = Protac activity at CRBN/p38beta in mouse bone marrow derived macrophages assessed as p38beta degradation at 1 uM measured after 24 hrs by immunoblotting analysis; conditions: Macrophage
[16] = Protac activity at CRBN/p38alpha in mouse bone marrow derived macrophages assessed as p38alpha degradation at 1 uM measured after 24 hrs by immunoblotting analysis; conditions: Macrophage
[17] = target: T1, Protein cereblon/Mitogen-activated protein kinase 14; assay: Protac activity at CRBN/p38alpha in human T47D cells assessed as p38alpha degradation measured after 24 hrs by immunoblotting analysis; assay type: cell-based; in short: as §4
Target sequence in this assay (Q16539 whole entry): as the sequence (Q16539 whole entry) above
Target sequence in this assay (Q96SW2 whole entry): as the sequence (Q96SW2 whole entry partner) above

Row | Activity [1] | Activity [2] | SMILES | other results
1 | 8% | – | Cc1ccc(C(=O)NCCc2cn(CCCC(=O)NCCNc3cccc4c3C(=O)N(C3CCC(=O)NC3=O)C4=O)nn2)cc1-n1c(C)cc(OCc2ccc(F)cc2F)c(Br)c1=O (centres undefined) | –
2 | 4% | – | Cc1ccc(C(=O)NCCCCc2cn(CC[C@H](N)C(=O)NCCCCNc3cccc4c3C(=O)N(C3CCC(=O)NC3=O)C4=O)nn2)cc1-n1c(C)cc(OCc2ccc(F)cc2F)c(Br)c1=O (some centres undefined) | –
3 | 76% | 0.5% | Cc1ccc(C(=O)NCCCCc2cn(CCCC(=O)NCCOCCOCCNC(=O)c3ccc4c(c3)C(=O)N(C3CCC(=O)N(Cc5ccccc5[N+](=O)[O-])C3=O)C4=O)nn2)cc1-n1c(C)cc(OCc2ccc(F)cc2F)c(Br)c1=O (centres undefined) | –
4 | – | 40% | Cc1ccc(C(=O)NCCCCNC(=O)c2ccc3c(c2)C(=O)N(C2CCC(=O)NC2=O)C3=O)cc1-n1c(C)cc(OCc2ccc(F)cc2F)c(Br)c1=O (centres undefined) | –
5 | 47% | 67% | Cc1ccc(C(=O)NCCCCc2cn(CCCC(=O)NCCCCCCNc3cccc4c3C(=O)N(C3CCC(=O)NC3=O)C4=O)nn2)cc1-n1c(C)cc(OCc2ccc(F)cc2F)c(Br)c1=O (centres undefined) | –
6 | 41% | 92% | Cc1ccc(C(=O)NCCCCc2cn(CCOCCOCCOCCOCCNc3cccc4c3C(=O)N(C3CCC(=O)NC3=O)C4=O)nn2)cc1-n1c(C)cc(OCc2ccc(F)cc2F)c(Br)c1=O (centres undefined) | –
7 | 87% | 74% | Cc1ccc(C(=O)NCCCCc2cn(CCCC(=O)NCCCNc3cccc4c3C(=O)N(C3CCC(=O)NC3=O)C4=O)nn2)cc1-n1c(C)cc(OCc2ccc(F)cc2F)c(Br)c1=O (centres undefined) | –
8 | 68% | 60% | Cc1ccc(C(=O)NCCCc2cn(CCCC(=O)NCCCNc3cccc4c3C(=O)N(C3CCC(=O)NC3=O)C4=O)nn2)cc1-n1c(C)cc(OCc2ccc(F)cc2F)c(Br)c1=O (centres undefined) | –
9 | 91% | 84% | Cc1ccc(C(=O)NCCCc2cn(CCCC(=O)NCCCCNc3cccc4c3C(=O)N(C3CCC(=O)NC3=O)C4=O)nn2)cc1-n1c(C)cc(OCc2ccc(F)cc2F)c(Br)c1=O (centres undefined) | –
10 | 85% | 79% | Cc1ccc(C(=O)NCCCCc2cn(CCCC(=O)NCCOCCOCCNc3cccc4c3C(=O)N(C3CCC(=O)NC3=O)C4=O)nn2)cc1-n1c(C)cc(OCc2ccc(F)cc2F)c(Br)c1=O (centres undefined) | –
11 | – | 60% | Cc1ccc(C(=O)NCCOCCOCCNc2cccc3c2C(=O)N(C2CCC(=O)NC2=O)C3=O)cc1-n1c(C)cc(OCc2ccc(F)cc2F)c(Br)c1=O (centres undefined) | –
12 | – | – | Cc1ccc(C(=O)NCCCCc2cn(CCCC(=O)NCCCCNc3cccc4c3C(=O)N(C3CCC(=O)N(C)C3=O)C4=O)nn2)cc1-n1c(C)cc(OCc2ccc(F)cc2F)c(Br)c1=O (centres undefined) | Activity [3]: inactive; Activity [4]: inactive; Activity [5]: inactive
13 | 25% | 40% | Cc1ccc(C(=O)NCCc2cn(CCCC(=O)NCCCCNc3cccc4c3C(=O)N(C3CCC(=O)NC3=O)C4=O)nn2)cc1-n1c(C)cc(OCc2ccc(F)cc2F)c(Br)c1=O (centres undefined) | –
14 | 20% | 82% | Cc1ccc(C(=O)NCCOCCOCCOCCOCCOCCOCCNc2cccc3c2C(=O)N(C2CCC(=O)NC2=O)C3=O)cc1-n1c(C)cc(OCc2ccc(F)cc2F)c(Br)c1=O (centres undefined) | –
15 | – | 55% | Cc1ccc(C(=O)NCCOCCOCCNC(=O)c2ccc3c(c2)C(=O)N(C2CCC(=O)NC2=O)C3=O)cc1-n1c(C)cc(OCc2ccc(F)cc2F)c(Br)c1=O (centres undefined) | –
16 | 93% | 81% | Cc1ccc(C(=O)NCCCCc2cn(CC[C@H](NC(=O)OC(C)(C)C)C(=O)NCCCCNc3cccc4c3C(=O)N(C3CCC(=O)NC3=O)C4=O)nn2)cc1-n1c(C)cc(OCc2ccc(F)cc2F)c(Br)c1=O (some centres undefined) | –
17 | 16% | 47% | C=C1c2cccc(NCCCCCNC(=O)CCCn3cc(CCCCNC(=O)c4ccc(C)c(-n5c(C)cc(OCc6ccc(F)cc6F)c(Br)c5=O)c4)nn3)c2C(=O)N1C1CCC(=O)NC1=O (centres undefined) | –
18 | 40% | 12% | Cc1ccc(C(=O)NCCCCc2cn(CCCC(=O)NCCNc3cccc4c3C(=O)N(C3CCC(=O)NC3=O)C4=O)nn2)cc1-n1c(C)cc(OCc2ccc(F)cc2F)c(Br)c1=O (centres undefined) | –
19 | 82% | 77% | Cc1ccc(C(=O)NCCCCc2cn(CCCC(=O)NCCCCCNc3cccc4c3C(=O)N(C3CCC(=O)NC3=O)C4=O)nn2)cc1-n1c(C)cc(OCc2ccc(F)cc2F)c(Br)c1=O (centres undefined) | –
20 | 42% | 36% | Cc1ccc(C(=O)NCCc2cn(CCCC(=O)NCCCNc3cccc4c3C(=O)N(C3CCC(=O)NC3=O)C4=O)nn2)cc1-n1c(C)cc(OCc2ccc(F)cc2F)c(Br)c1=O (centres undefined) | –
21 | 20% | 3% | Cc1ccc(C(=O)NCCCCc2cn(CCCC(=O)NCCOCCOCCNc3cccc4c3C(=O)N(C3CCC(=O)N(Cc5ccccc5[N+](=O)[O-])C3=O)C4=O)nn2)cc1-n1c(C)cc(OCc2ccc(F)cc2F)c(Br)c1=O (centres undefined) | –
22 | 26% | 78% | Cc1ccc(C(=O)NCCCCc2cn(CCOCCOCCOCCNc3cccc4c3C(=O)N(C3CCC(=O)NC3=O)C4=O)nn2)cc1-n1c(C)cc(OCc2ccc(F)cc2F)c(Br)c1=O (centres undefined) | –
23 | 89% | 84% | Cc1ccc(C(=O)NCCCCc2cn(CCCC(=O)NCCCCNc3cccc4c3C(=O)N(C3CCC(=O)NC3=O)C4=O)nn2)cc1-n1c(C)cc(OCc2ccc(F)cc2F)c(Br)c1=O (centres undefined) | Activity [6]: Active; Activity [7]: Active; Activity [3]: Active; DC50 [8]: 0.0272 µM; Activity [9]: Active; DC50 [10]: 0.0485 µM; DC50 [11]: 0.0489 µM; Activity [12]: Active; Activity [13]: Active; Activity [14]: Active; Activity [15]: Active; Activity [16]: Active; DC50 [17]: 0.024 µM
24 | – | – | C=C1c2cccc(NCCCCCCNC(=O)CCCn3cc(CCCCNC(=O)c4ccc(C)c(-n5c(C)cc(OCc6ccc(F)cc6F)c(Br)c5=O)c4)nn3)c2C(=O)N1C1CCC(=O)N(C)C1=O (centres undefined) | Activity [3]: inactive; Activity [4]: inactive; Activity [5]: inactive
25 | – | 8% | Cc1ccc(C(=O)NCCCCNc2cccc3c2C(=O)N(C2CCC(=O)NC2=O)C3=O)cc1-n1c(C)cc(OCc2ccc(F)cc2F)c(Br)c1=O (centres undefined) | –
